Experimental data taken from ChEMBL document CHEMBL5247680, “Design, Synthesis, and Biological Activity of Thioguanine-Modified Pleuromutilin Derivatives” (ACS Med Chem Lett, 2023).
In brackets after ≈: the same amount, converted by molar mass. Activity calls are given as the source filed them. The rule behind the calls is not given here.

How the values were obtained:
Staphylococcus aureus [1] = experiment: Antibacterial activity against Methicillin-sensitive Staphylococcus aureus ATCC 29213 assessed as bacterial growth inhibition incubated for 20 to 24 hrs by microbroth serial dilution assay
[2] = system: Staphylococcus epidermidis; experiment: Selectivity ratio of MBC for antibacterial activity against Methicillin-sensitive Staphylococcus epidermidis […] to MIC for antibacterial activity against Methicillin-sensitive Staphylococcus epidermidis […]; type: functional
[3] = system: Staphylococcus epidermidis; experiment: Antibacterial activity against Methicillin-resistant Staphylococcus epidermidis ATCC 51625 assessed as bacterial growth inhibition incubated for 20 to 24 hrs by microbroth serial dilution assay; type: functional; conditions: time 20-24 hrs
Staphylococcus aureus [4] = experiment: Antibacterial activity against Methicillin-resistant Staphylococcus aureus ATCC 43300 assessed as bacterial growth inhibition incubated for 20 to 24 hrs by microbroth serial dilution assay; type: functional; conditions: time 20-24 hrs
[5] = system: Staphylococcus epidermidis; experiment: Antibacterial activity against Methicillin-sensitive Staphylococcus epidermidis ATCC 12228 assessed as bacterial growth inhibition incubated for 20 to 24 hrs by microbroth serial dilution assay; type: functional; conditions: time 20-24 hrs
Staphylococcus aureus [6] = experiment: Antibacterial activity against Staphylococcus aureus ATCC 25923 assessed as bacterial growth inhibition incubated for 20 to 24 hrs by microbroth serial dilution assay; type: functional; conditions: time 20-24 hrs
Staphylococcus aureus [7] = experiment: Selectivity ratio of MBC for antibacterial activity against Staphylococcus aureus to MIC for antibacterial activity against Staphylococcus aureus; type: functional
[8] = system: Staphylococcus epidermidis; experiment: Selectivity ratio of MBC for antibacterial activity against Methicillin-resistant Staphylococcus epidermidis ATCC 51625 to MIC for antibacterial activity against Methicillin-resistant Staphylococcus epidermidis ATCC 51625; type: functional
Staphylococcus aureus [9] = experiment: Selectivity ratio of MBC for antibacterial activity against Methicillin-resistant Staphylococcus aureus ATCC 33591 to MIC for antibacterial activity against Methicillin-resistant Staphylococcus aureus ATCC 33591; type: functional
Staphylococcus aureus [10] = experiment: Antibacterial activity against Methicillin-resistant Staphylococcus aureus ATCC 33591 assessed as bacterial growth inhibition incubated for 20 to 24 hrs by microbroth serial dilution assay; type: functional; conditions: time 20-24 hrs
Staphylococcus aureus [11] = experiment: Selectivity ratio of MBC for antibacterial activity against Methicillin-sensitive Staphylococcus aureus ATCC 29213 to MIC for antibacterial activity against Methicillin-sensitive Staphylococcus aureus ATCC 29213
Staphylococcus aureus [12] = experiment: Selectivity ratio of MBC for antibacterial activity against Methicillin-resistant Staphylococcus aureus ATCC 43300 to MIC for antibacterial activity against Methicillin-resistant Staphylococcus aureus ATCC 43300; type: functional
Staphylococcus aureus [13] = experiment: Antibacterial activity against Methicillin-resistant Staphylococcus aureus ATCC 33591 assessed as bacterial growth inhibition at 1 to 2 times MIC measured upto 24 hrs by time kill assay; type: functional, organism-based
Method in brief: (§1)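 MRSA ATCC 33591 time-kill curves at 1×, 2× and 4× MIC, with a tiamulin positive control and an untreated growth control. Viable counts were taken as CFU·mL⁻¹ at time points through incubation, including 2, 8 and 12 h.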

Staphylococcus aureus [14] = experiment: In vivo Antibacterial activity against Methicillin-resistant Staphylococcus aureus in ICR mouse thigh infection model assessed as reduction in bacterial load at 40 mg/kg, IP by […]; type: functional
Staphylococcus aureus [15] = experiment: Antibacterial activity against Methicillin-resistant Staphylococcus aureus ATCC 33591 assessed as bacterial colony inhibition at 1 to 2 times MIC measured upto 24 hrs by time kill assay; type: functional, organism-based
Method in brief: as §1

Staphylococcus aureus [16] = experiment: Antibacterial activity against Methicillin-resistant Staphylococcus aureus ATCC 33591 assessed as bacterial bactericidal effect at 1 to 2 times MIC measured upto 24 hrs by time kill assay; type: functional, organism-based
Method in brief: as §1

| SMILES | MIC (Staphylococcus aureus [1]) | Ratio [2] | MIC [3] | MIC (Staphylococcus aureus [4]) | MIC [5] | MIC (Staphylococcus aureus [6]) | Ratio (Staphylococcus aureus [7]) | Ratio [8] | Ratio (Staphylococcus aureus [9]) | MIC (Staphylococcus aureus [10]) | Ratio (Staphylococcus aureus [11]) | Ratio (Staphylococcus aureus [12]) | Activity (Staphylococcus aureus [13]) | Activity (Staphylococcus aureus [14]) | Activity (Staphylococcus aureus [15]) | Activity (Staphylococcus aureus [16]) |
| --- | --- | --- | --- | --- | --- | --- | --- | --- | --- | --- | --- | --- | --- | --- | --- | --- |
| C=C[C@]1(C)C[C@@H](OC(=O)CSc2nc(N)nc3[nH]cnc23)[C@@]2(C)C3C(=O)CC[C@@]3(CC[C@H]2C)[C@@H](C)[C@@H]1O (stereo partly specified) | 0.125 µg/mL (≈ 0.237 µM) | >4 | 0.125 µg/mL (≈ 0.237 µM) | 0.125 µg/mL (≈ 0.237 µM) | 0.125 µg/mL (≈ 0.237 µM) | 0.25 µg/mL (≈ 0.474 µM) | >4 | 2 | 4 | 0.125 µg/mL (≈ 0.237 µM) | – | – | – | – | – | – |
| C=C[C@]1(C)C[C@@H](OC(=O)CSc2nc(N)nc3c2ncn3C(=O)NCc2ccccc2OC)[C@@]2(C)C3C(=O)CC[C@@]3(CC[C@H]2C)[C@@H](C)[C@@H]1O (stereo partly specified) | 0.0625 µg/mL (≈ 0.0905 µM) | >4 | 0.0625 µg/mL (≈ 0.0905 µM) | 0.0625 µg/mL (≈ 0.0905 µM) | 0.0156 µg/mL (≈ 0.0226 µM) | 0.125 µg/mL (≈ 0.181 µM) | >4 | – | 4 | 0.125 µg/mL (≈ 0.181 µM) | 2 | – | – | – | – | – |
| C=C[C@]1(C)C[C@@H](OC(=O)CSc2nc(N)nc3c2ncn3C(=O)NCc2cccc(OC)c2)[C@@]2(C)C3C(=O)CC[C@@]3(CC[C@H]2C)[C@@H](C)[C@@H]1O (stereo partly specified) | 0.0625 µg/mL (≈ 0.0905 µM) | >4 | 0.0625 µg/mL (≈ 0.0905 µM) | 0.125 µg/mL (≈ 0.181 µM) | 0.0156 µg/mL (≈ 0.0226 µM) | 0.125 µg/mL (≈ 0.181 µM) | >4 | 2 | 4 | 0.125 µg/mL (≈ 0.181 µM) | 4 | – | – | – | – | – |
| C=C[C@]1(C)C[C@@H](OC(=O)CSc2nc(N)nc3c2ncn3C(=O)OCC)[C@@]2(C)C3C(=O)CC[C@@]3(CC[C@H]2C)[C@@H](C)[C@@H]1O (stereo partly specified) | 0.125 µg/mL (≈ 0.208 µM) | >4 | 0.25 µg/mL (≈ 0.417 µM) | 0.125 µg/mL (≈ 0.208 µM) | < 0.0078 µg/mL | 0.25 µg/mL (≈ 0.417 µM) | 4 | – | – | 0.25 µg/mL (≈ 0.417 µM) | >4 | >4 | – | – | – | – |
| C=C[C@]1(C)C[C@@H](OC(=O)CSc2nc(NC(=O)CN3CCOCC3)nc3[nH]cnc23)[C@@]2(C)C3C(=O)CC[C@@]3(CC[C@H]2C)[C@@H](C)[C@@H]1O (stereo partly specified) | 1 µg/mL (≈ 1.53 µM) | >4 | 0.125 µg/mL (≈ 0.191 µM) | 1 µg/mL (≈ 1.53 µM) | 0.0156 µg/mL (≈ 0.0238 µM) | 0.5 µg/mL (≈ 0.764 µM) | – | – | >4 | 1 µg/mL (≈ 1.53 µM) | >4 | >4 | – | – | – | – |
| C=C[C@]1(C)C[C@@H](OC(=O)CSc2nc(N)nc3c2ncn3C(=O)c2ccc(OC)cc2)[C@@]2(C)C3C(=O)CC[C@@]3(CC[C@H]2C)[C@@H](C)[C@@H]1O (stereo partly specified) | 0.5 µg/mL (≈ 0.755 µM) | >4 | 0.25 µg/mL (≈ 0.378 µM) | 0.125 µg/mL (≈ 0.189 µM) | < 0.0078 µg/mL | 0.25 µg/mL (≈ 0.378 µM) | >4 | 4 | – | 0.5 µg/mL (≈ 0.755 µM) | – | – | – | – | – | – |
| C=C[C@]1(C)C[C@@H](OC(=O)CSc2nc(NC(=O)CN3CCCC3)nc3[nH]cnc23)[C@@]2(C)C3C(=O)CC[C@@]3(CC[C@H]2C)[C@@H](C)[C@@H]1O (stereo partly specified) | 2 µg/mL (≈ 3.13 µM) | >4 | 1 µg/mL (≈ 1.57 µM) | 1 µg/mL (≈ 1.57 µM) | 2 µg/mL (≈ 3.13 µM) | 2 µg/mL (≈ 3.13 µM) | >4 | 4 | 4 | 2 µg/mL (≈ 3.13 µM) | 4 | – | – | – | – | – |
| C=C[C@]1(C)C[C@@H](OC(=O)CSCCN(CC)CC)[C@]2(C)[C@H](C)CC[C@]3(CCC(=O)[C@H]32)[C@@H](C)[C@@H]1O [TIAMULIN] | 1 µg/mL (≈ 2.03 µM) | >4 | 1 µg/mL (≈ 2.03 µM) | 2 µg/mL (≈ 4.05 µM) | 0.5 µg/mL (≈ 1.01 µM) | 2 µg/mL (≈ 4.05 µM) | 4 | – | – | 1 µg/mL (≈ 2.03 µM) | >4 | – | Active | 1 10^7CFU/g | Active | inactive |
| C=C[C@]1(C)C[C@@H](OC(=O)CSc2nc(N)nc3c2ncn3C(=O)Nc2cccc(NC(=O)OC(C)(C)C)c2)[C@@]2(C)C3C(=O)CC[C@@]3(CC[C@H]2C)[C@@H](C)[C@@H]1O (stereo partly specified) | 0.25 µg/mL (≈ 0.328 µM) | >4 | 0.125 µg/mL (≈ 0.164 µM) | 0.25 µg/mL (≈ 0.328 µM) | 0.0156 µg/mL (≈ 0.0205 µM) | 0.25 µg/mL (≈ 0.328 µM) | >4 | – | 4 | 0.25 µg/mL (≈ 0.328 µM) | 2 | – | – | – | – | – |
| C=C[C@]1(C)C[C@@H](OC(=O)CSC(C)(C)CNC(=O)[C@H](N)C(C)C)[C@]2(C)[C@H](C)CC[C@]3(CCC(=O)[C@H]32)[C@@H](C)[C@@H]1O [VALNEMULIN] | 0.125 µg/mL (≈ 0.221 µM) | >4 | 0.125 µg/mL (≈ 0.221 µM) | 0.125 µg/mL (≈ 0.221 µM) | 2 µg/mL (≈ 3.54 µM) | 0.25 µg/mL (≈ 0.443 µM) | 1 | – | – | 0.25 µg/mL (≈ 0.443 µM) | >4 | 4 | – | – | – | – |
| C=C[C@]1(C)C[C@@H](OC(=O)CSc2nc(N)nc3c2ncn3C(=O)Nc2ccccc2Cl)[C@@]2(C)C3C(=O)CC[C@@]3(CC[C@H]2C)[C@@H](C)[C@@H]1O (stereo partly specified) | 0.25 µg/mL (≈ 0.367 µM) | >4 | 0.0625 µg/mL (≈ 0.0917 µM) | 0.125 µg/mL (≈ 0.183 µM) | 0.0078 µg/mL (≈ 0.0114 µM) | 0.125 µg/mL (≈ 0.183 µM) | >4 | – | – | 0.125 µg/mL (≈ 0.183 µM) | 4 | – | – | – | – | – |
| C=C[C@]1(C)C[C@@H](OC(=O)CSc2nc(N)nc3c2ncn3C(=O)Nc2ccc(C(C)=O)cc2)[C@@]2(C)C3C(=O)CC[C@@]3(CC[C@H]2C)[C@@H](C)[C@@H]1O (stereo partly specified) | 0.125 µg/mL (≈ 0.181 µM) | >4 | 0.125 µg/mL (≈ 0.181 µM) | 0.125 µg/mL (≈ 0.181 µM) | 0.0156 µg/mL (≈ 0.0226 µM) | 0.062 µg/mL (≈ 0.09 µM) | >4 | – | – | 0.0625 µg/mL (≈ 0.0907 µM) | 4 | – | – | – | – | – |
| C=C[C@]1(C)C[C@@H](OC(=O)CSc2nc(N)nc3c2ncn3C(=O)Nc2ccc(F)cc2)[C@@]2(C)C3C(=O)CC[C@@]3(CC[C@H]2C)[C@@H](C)[C@@H]1O (stereo partly specified) | 0.25 µg/mL (≈ 0.376 µM) | >4 | 0.125 µg/mL (≈ 0.188 µM) | 0.125 µg/mL (≈ 0.188 µM) | 0.0156 µg/mL (≈ 0.0235 µM) | 0.125 µg/mL (≈ 0.188 µM) | >4 | 4 | – | 0.125 µg/mL (≈ 0.188 µM) | 2 | – | – | – | – | – |
| C=C[C@]1(C)C[C@@H](OC(=O)CSc2nc(N)nc3c2ncn3C(=O)Nc2cccc(C(F)(F)F)c2)[C@@]2(C)C3C(=O)CC[C@@]3(CC[C@H]2C)[C@@H](C)[C@@H]1O (stereo partly specified) | 0.125 µg/mL (≈ 0.175 µM) | >4 | 0.125 µg/mL (≈ 0.175 µM) | 0.25 µg/mL (≈ 0.35 µM) | 0.0156 µg/mL (≈ 0.0218 µM) | 0.25 µg/mL (≈ 0.35 µM) | >4 | 4 | – | 0.25 µg/mL (≈ 0.35 µM) | – | – | – | – | – | – |
